Results: ChEMBL document CHEMBL1132711 (J Med Chem, 1999)

Assays:
[1] = target: T1, Progesterone receptor (Homo sapiens, UniProt P06401); experiment: (§1) Compound was tested for agonistic activity by cotransfection assay against human Progesterone receptor in CV-1 cells; format: functional, cell-based
T1 sequence (P06401 whole entry): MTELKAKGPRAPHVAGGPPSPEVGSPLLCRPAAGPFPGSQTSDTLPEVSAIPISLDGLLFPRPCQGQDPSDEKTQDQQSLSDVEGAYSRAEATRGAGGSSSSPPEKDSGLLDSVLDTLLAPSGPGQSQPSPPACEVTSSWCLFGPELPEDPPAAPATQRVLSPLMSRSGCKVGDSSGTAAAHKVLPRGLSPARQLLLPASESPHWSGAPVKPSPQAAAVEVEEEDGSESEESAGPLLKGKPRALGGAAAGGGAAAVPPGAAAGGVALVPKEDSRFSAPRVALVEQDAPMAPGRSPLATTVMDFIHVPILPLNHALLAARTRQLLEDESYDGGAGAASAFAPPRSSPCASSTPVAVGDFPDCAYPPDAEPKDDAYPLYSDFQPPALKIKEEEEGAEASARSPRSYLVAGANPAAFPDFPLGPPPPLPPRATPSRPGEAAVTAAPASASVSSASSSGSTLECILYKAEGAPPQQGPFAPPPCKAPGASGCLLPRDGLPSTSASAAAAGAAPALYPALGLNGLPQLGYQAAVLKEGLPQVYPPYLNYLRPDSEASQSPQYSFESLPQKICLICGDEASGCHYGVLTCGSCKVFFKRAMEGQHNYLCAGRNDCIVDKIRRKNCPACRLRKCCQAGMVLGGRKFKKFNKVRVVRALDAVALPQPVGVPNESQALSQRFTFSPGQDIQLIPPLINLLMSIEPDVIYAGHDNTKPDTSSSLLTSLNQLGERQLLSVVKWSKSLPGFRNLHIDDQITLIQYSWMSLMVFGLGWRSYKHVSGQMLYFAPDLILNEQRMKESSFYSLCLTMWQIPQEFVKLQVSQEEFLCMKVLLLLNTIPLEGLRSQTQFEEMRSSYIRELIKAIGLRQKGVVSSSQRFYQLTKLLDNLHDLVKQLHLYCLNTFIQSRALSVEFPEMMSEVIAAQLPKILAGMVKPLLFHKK

[2] = target: T1, Progesterone receptor; experiment: (§2) Agonistic activity by cotransfection assay against human Progesterone receptor in T47D cells; format: functional, cell-based
[3] = target: T2, Progesterone receptor (Homo sapiens) (UniProt P06401); experiment: as §1; format: functional, cell-based
T2 sequence (whole entry): T1 sequence (P06401 whole entry)

[4] = target: T2, Progesterone receptor (Homo sapiens); experiment: as §2; format: functional, cell-based
In short: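 T47D human breast cancer cells (high endogenous hPR) incubated with test compound in 96-well format; alkaline phosphatase expression measured by absorbance. […] EC50 from full dose–response curves; mean of at least three separate experiments in triplicate, or single experiment where no error given.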

[5] = target: T1, Progesterone receptor; experiment: Compound was evaluated for its binding affinity against baculovirus expressed Progesterone receptor
[6] = target: T3, Androgen receptor (Homo sapiens, UniProt P10275)
T3 sequence (P10275 whole entry): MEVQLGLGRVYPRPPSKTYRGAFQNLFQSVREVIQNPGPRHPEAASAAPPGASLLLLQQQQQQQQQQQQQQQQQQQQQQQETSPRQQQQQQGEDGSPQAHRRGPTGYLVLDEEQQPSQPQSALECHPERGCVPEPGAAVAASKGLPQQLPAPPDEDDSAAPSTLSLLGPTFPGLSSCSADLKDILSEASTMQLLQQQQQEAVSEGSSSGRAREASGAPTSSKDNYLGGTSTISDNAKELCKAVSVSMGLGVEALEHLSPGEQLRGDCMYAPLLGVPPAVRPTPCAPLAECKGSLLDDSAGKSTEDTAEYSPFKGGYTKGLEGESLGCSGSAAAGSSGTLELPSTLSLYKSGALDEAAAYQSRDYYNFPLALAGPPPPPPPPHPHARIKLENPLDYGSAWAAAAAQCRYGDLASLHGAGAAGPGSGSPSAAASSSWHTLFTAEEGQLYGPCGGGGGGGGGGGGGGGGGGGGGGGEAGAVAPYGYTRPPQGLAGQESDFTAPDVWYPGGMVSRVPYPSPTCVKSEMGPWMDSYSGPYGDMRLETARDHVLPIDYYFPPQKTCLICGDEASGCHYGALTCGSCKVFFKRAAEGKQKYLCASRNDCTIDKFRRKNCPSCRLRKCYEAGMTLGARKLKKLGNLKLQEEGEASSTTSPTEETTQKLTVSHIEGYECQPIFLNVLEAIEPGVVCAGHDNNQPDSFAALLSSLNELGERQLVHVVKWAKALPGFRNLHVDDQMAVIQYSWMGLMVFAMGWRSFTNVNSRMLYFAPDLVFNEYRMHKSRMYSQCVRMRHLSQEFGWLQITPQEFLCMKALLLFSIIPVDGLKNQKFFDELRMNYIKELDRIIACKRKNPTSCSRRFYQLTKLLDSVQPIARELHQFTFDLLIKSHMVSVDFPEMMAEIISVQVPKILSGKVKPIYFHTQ

[7] = target: T4, Glucocorticoid receptor (Homo sapiens, UniProt P04150)
T4 sequence (P04150 whole entry): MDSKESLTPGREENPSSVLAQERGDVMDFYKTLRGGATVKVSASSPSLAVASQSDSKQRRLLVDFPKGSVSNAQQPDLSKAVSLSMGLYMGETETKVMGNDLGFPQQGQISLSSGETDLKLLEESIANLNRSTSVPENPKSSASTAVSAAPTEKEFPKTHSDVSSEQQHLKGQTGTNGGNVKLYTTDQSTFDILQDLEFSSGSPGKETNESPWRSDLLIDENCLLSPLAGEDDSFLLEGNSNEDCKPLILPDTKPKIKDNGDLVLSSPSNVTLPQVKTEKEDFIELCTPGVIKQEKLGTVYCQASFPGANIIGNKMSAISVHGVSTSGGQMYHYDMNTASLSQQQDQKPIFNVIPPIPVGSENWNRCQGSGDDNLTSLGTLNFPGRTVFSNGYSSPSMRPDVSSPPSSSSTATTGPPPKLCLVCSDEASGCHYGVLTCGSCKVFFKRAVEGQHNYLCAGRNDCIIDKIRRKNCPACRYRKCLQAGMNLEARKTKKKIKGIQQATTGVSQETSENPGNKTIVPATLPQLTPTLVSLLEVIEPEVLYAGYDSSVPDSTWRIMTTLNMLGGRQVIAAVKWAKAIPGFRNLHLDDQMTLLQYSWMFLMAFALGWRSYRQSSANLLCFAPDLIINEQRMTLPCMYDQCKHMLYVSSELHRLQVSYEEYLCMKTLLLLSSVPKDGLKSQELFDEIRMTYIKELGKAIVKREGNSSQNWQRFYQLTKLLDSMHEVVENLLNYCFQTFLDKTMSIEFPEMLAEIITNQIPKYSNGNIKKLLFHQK

[8] = target: T2, Progesterone receptor (Homo sapiens); experiment: (§3) Antagonistic activity by cotransfection assay against human Progesterone receptor in CV-1 cells; format: functional, cell-based
[9] = target: T1, Progesterone receptor; experiment: as §3; format: functional, cell-based

| Structure (SMILES) | EC50 [1] [nM] | EC50 [2] [nM] | Efficacy [3] [%] | Efficacy [4] [%] | Ki [5] [nM] | Ki [6] [nM] | Ki [7] [nM] | Efficacy [8] [%] | IC50 [9] [nM] |
| --- | --- | --- | --- | --- | --- | --- | --- | --- | --- |
| C[C@@H]1C(=O)C(C)(C)Nc2ccc3c(c21)[C@H](c1ccccc1)Oc1ccccc1-3 | 10 | 23.5 | 92 | 92 | 6.6 | 732 | 249 |  |  |
| CC(=O)O[C@]1(C(C)=O)CC[C@H]2[C@@H]3C[C@H](C)C4=CC(=O)CC[C@]4(C)[C@H]3CC[C@@]21C |  |  |  | 90 |  |  |  |  |  |
| CC1CC(C)(C)Nc2ccc3c(c21)/C(=C/c1cccc(F)c1)Oc1ccccc1-3 (configuration not stated) | 47 |  | 114 |  | 6.3 |  |  |  |  |
| CC1(C)Nc2ccc3c(c2C(C)(C)C1=O)C(c1ccc(Cl)cc1)Oc1ccccc1-3 (configuration not stated) | 9.8 |  | 36 |  | 5.3 |  |  |  |  |
| C[C@@H]1C(=O)C(C)(C)Nc2ccc3c(c21)[C@H](c1ccc(Cl)cc1)Oc1ccccc1-3 |  |  | 122 | 97 |  | 1180 | 331 |  |  |
| C[C@@H]1C(=O)C(C)(C)Nc2ccc3c(c21)[C@H](c1cccc(C(F)(F)F)c1)Oc1ccccc1-3 | 14 | 37 | 93 | 85 | 16.6 | 1090 | 257 |  |  |
| C[C@H]1CC(C)(C)Nc2ccc3c(c21)[C@H](c1ccc(Cl)cc1)Oc1ccccc1-3 | 39 |  | 39 |  | 10.1 |  |  |  |  |
| CC1(C)CC(=O)c2c(ccc3c2C(c2ccc(Cl)cc2)Oc2ccccc2-3)N1 (configuration not stated) |  |  |  |  | 24.6 |  |  | 84 | 376 |
| C[C@H]1C(=O)C(C)(C)Nc2ccc3c(c21)[C@H](c1cccc(F)c1)Oc1ccccc1-3 | 8.7 | 26 | 114 | 107 | 28 | 504 | 864 |  |  |
| C[C@H]1c2c(ccc3c2[C@H](c2ccc(Cl)cc2)Oc2ccccc2-3)NC(C)(C)[C@@H]1O |  |  |  |  | > 500 |  |  | 91 | 460 |
| C[C@H]1C(=O)C(C)(C)Nc2ccc3c(c21)[C@H](c1ccccc1)Oc1ccccc1-3 | 9 | 35 | 103 | 102 | 28.6 | 1080 | 909 |  |  |
| C[C@@H]1c2c(ccc3c2[C@H](c2ccc(Cl)cc2)Oc2ccccc2-3)NC(C)(C)[C@H]1O |  |  |  |  | > 500 |  |  | 69 | 3200 |
| C[C@H]1C(=O)C(C)(C)Nc2ccc3c(c21)[C@H](c1ccc(Cl)cc1)Oc1ccccc1-3 |  |  | 102 | 107 |  | 698 | 913 |  |  |
| CC1=CC(C)(C)Nc2ccc3c(c21)C(C)Oc1ccc(Cl)cc1-3 (configuration not stated) |  |  |  | 42 |  |  |  |  |  |
| CC1(C)C=Cc2c(ccc3c2C(c2ccc(Cl)cc2)Oc2ccccc2-3)N1 (configuration not stated) | 1300 |  | 28 |  | 10.5 |  |  | 50 | 140 |
| CC1=CC(C)(C)Nc2ccc3c(c21)C(c1cccc(Cl)c1)Oc1ccc(F)cc1-3 (configuration not stated) |  | 27 |  | 47 |  |  |  |  |  |
| CC1C(=O)C(C)(C)Nc2ccc3c(c21)/C(=C/c1cccc(F)c1)Oc1ccccc1-3 (configuration not stated) | 8.7 | 25 | 155 | 83 | 3.5 | 560 | 4730 |  |  |
| CC1=CC(C)(C)Nc2ccc3c(c21)/C(=C/c1cccc(F)c1)Oc1ccccc1-3 |  | 51 |  | 55 |  |  |  |  |  |
| C[C@H]1C(=O)C(C)(C)Nc2ccc3c(c21)[C@H](c1cccc(C(F)(F)F)c1)Oc1ccccc1-3 | 16 | 63 | 66 | 103 | 123 | 807 | 250 |  |  |
| C=C1CC(C)(C)Nc2ccc3c(c21)C(c1ccc(Cl)cc1)Oc1ccccc1-3 (configuration not stated) | 124 |  | 30 |  |  |  |  | 81 | 1760 |
| C[C@@H]1C(=O)C(C)(C)Nc2ccc3c(c21)[C@H](c1cccc(F)c1)Oc1ccccc1-3 | 6.3 | 14.8 | 106 | 96 | 2.6 | 620 | 193 |  |  |
| CC1C(=O)C(C)(C)Nc2ccc3c(c21)/C(=C/c1ccccc1)Oc1ccccc1-3 (configuration not stated) | 17 | 18.3 | 133 | 93 | 4.9 | 1200 | 680 |  |  |
